Legend:
SK-BR-3 = test: Antiproliferative activity against human SK-BR3 cells after 96 hrs by MTS assay; type: functional; settings: SK-BR-3, 96 h
In short: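 Cells were kept in exponential growth in DMEM with 10% FBS, 1% penicillin and 1% glutamine, seeded at 4,000 per well and grown 48 h, with a time-zero plate counted. They were then exposed for 72 h to DMSO (1 v/v) or a concentration range in quadruplicate. Cell number was read by MTS/N-methylphenazine methylsulfate absorbance at 490 minus 630 nm. GI50 is relative to DMSO over the 72 h or 96 h period, and values above 50 µM are given as >50.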

Saccharomyces cerevisiae [1] = test: Inhibition of yeast Hsp70 ATPase assessed as ATP hydrolysis relative to control
In short: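 Purified yeast Hsp70 (Ssa1p) was pre-bound to ATP and run as a single-turnover assay, so that only the hydrolysis step is measured. Compound (300 µM) or DMSO was added at 0 s, and that time was set to zero. Results from multiple experiments were averaged, kinetics were fitted, and the value is the fold change in hydrolysis versus DMSO.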

Saccharomyces cerevisiae [2] = test: Inhibition of SV40 T antigen-stimulated Hsp70 ATPase in yeast assessed as ATP hydrolysis relative to control
In short: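 Yeast Ssa1p was pre-bound to ATP and run as a single-turnover assay with purified SV40 TAg (0.4 µM). Compound (300 µM) or DMSO was added at 60 s, and that time was set to zero. Runs were averaged over multiple experiments, kinetics were fitted, and the value is the fold change in TAg-stimulated ATP hydrolysis versus DMSO.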

| SMILES | GI50 (SK-BR-3) [µM] | Fold change (Saccharomyces cerevisiae [1]) | Fold change (Saccharomyces cerevisiae [2]) |
| --- | --- | --- | --- |
| CCCCCCN(C(=O)CCCCCN1C(=O)NC(c2ccc(C(C)(C)C)cc2)C(C(=O)OCc2ccccc2)=C1C)C(C(=O)NCCCC)c1ccc(OCC(=O)OC)c(C(=O)OC)c1 (centres undefined) | 29 | 1.2 | -5.2 |
| CCCCCCN(C(=O)CCCCCN1C(=O)NC(c2ccc(C(F)(F)F)cc2)C(C(=O)OCc2ccccc2)=C1C)C(C(=O)NCCCC)c1ccc(OCC(=O)OC)c(C(=O)OC)c1 (centres undefined) | > 50 | 1 | -4.8 |
| CCCCCCN(C(=O)CCCCCN1C(=O)NC(c2ccc(C3CCCCC3)cc2)C(C(=O)OCc2ccccc2)=C1C)C(C(=O)NCCCC)c1ccc(OCC(=O)OC)c(C(=O)OC)c1 (centres undefined) | 42 | 2.2 | -1.6 |
| CC1=C(C(=O)OCc2ccccc2)C(c2ccccc2)NC(=O)N1CCCCCC(=O)O (centres undefined) | > 50 | 1.5 | -1.1 |
| CCCCNC(=O)C(c1ccc(OCC(=O)OC)c(C(=O)OC)c1)N(Cc1ccccc1)C(=O)CCCCCN1C(=O)NC(c2ccc(-c3ccccc3)cc2)C(C(=O)OCc2ccccc2)=C1C (centres undefined) | 14 | 1.5 | -1.9 |
| CCCCCCN(C(=O)CCCCCN1C(=O)NC(c2ccc(-c3ccccc3)cc2)C(C(=O)OCc2ccccc2)=C1C)C(C(=O)NCCCC)c1ccc(OCC(=O)O)c(C(=O)O)c1 (centres undefined) | > 50 | 1.1 | -2.2 |
| CCCCCCN(C(=O)CCCCCN1C(=O)NC(c2ccc(-c3ccccc3)cc2)C(C(=O)OCc2ccccc2)=C1C)C(C(=O)NCCCC)c1ccc(OCC(=O)OC)cc1 (centres undefined) | 48 | 1.1 | 1.2 |
| CC1=C(C(=O)OCc2ccccc2)C(c2ccc(C3CCCCC3)cc2)NC(=O)N1CCCCCC(=O)O (centres undefined) | > 50 | 1.1 | -2.4 |
| CCCCNC(=O)C(c1ccc(OCC(=O)OC)c(C(=O)OC)c1)N(CCc1ccccc1)C(=O)CCCCCN1C(=O)NC(c2ccc(-c3ccccc3)cc2)C(C(=O)OCc2ccccc2)=C1C (centres undefined) | 32 | 12.3 | 1.3 |
| CCCCCCN(C(=O)CCCCCN1C(=O)NC(c2ccc(-c3ccccc3)cc2)C(C(=O)OCc2ccccc2)=C1C)C(C(=O)NCCCC)C1CCCCC1 (centres undefined) | > 50 | 3.2 | 1.1 |
| CC1=C(C(=O)OCc2ccccc2)C(c2ccc(C(F)(F)F)cc2)NC(=O)N1CCCCCC(=O)O (centres undefined) | > 50 | 1.2 | 1.1 |
| CCCCNC(=O)C(c1ccc(OCC(=O)OC)c(C(=O)OC)c1)N(CCC1=CCCCC1)C(=O)CCCCCN1C(=O)NC(c2ccc(-c3ccccc3)cc2)C(C(=O)OCc2ccccc2)=C1C (centres undefined) | 39 | 6.1 | -1.2 |
| CC1=C(C(=O)OCc2ccccc2)C(c2ccccc2-c2ccccc2)NC(=O)N1CCCCCC(=O)O (centres undefined) | > 50 | 1 | -5 |
| CCCCCCN(C(=O)CCCCCN1C(=O)NC(c2ccc(-c3ccccc3)cc2)C(C(=O)OCc2ccccc2)=C1C)C(C(=O)NCCCC)c1ccccn1 (centres undefined) | > 50 | 4.2 | 5.5 |
| CCCCCCN(C(=O)CCCCCN1C(=O)NC(c2ccc(-c3ccccc3)cc2)C(C(=O)OCc2ccccc2)=C1C)C(C(=O)NCCCC)c1ccc(-c2ccccc2)cc1 (centres undefined) | > 50 | 9.9 | 6 |
| CCCCCCN(C(=O)CCCCCN1C(=O)NC(c2ccc(-c3ccccc3)cc2)C(C(=O)OCc2ccccc2)=C1C)C(C)C(=O)NCCCC (centres undefined) | > 50 | 1.6 | 1 |
| CC1=C(C(=O)OCc2ccccc2)C(c2ccc(Cl)cc2)NC(=O)N1CCCCCC(=O)O (centres undefined) | > 50 | 1.3 | -1.6 |
| CCCCCCN(C(=O)CCCCCN1C(=O)NC(c2ccc(-c3ccccc3)cc2)C(C(=O)OCc2ccccc2)=C1C)C(C(=O)NCCCC)c1cccc(C(=O)OC)c1 (centres undefined) | > 50 | 3.7 | -2 |
| CCCCCCN(C(=O)CCCCCN1C(=O)NC(C2CCCCC2)C(C(=O)OCc2ccccc2)=C1C)C(C(=O)NCCCC)c1ccc(OCC(=O)OC)c(C(=O)OC)c1 (centres undefined) | 6.3 | 1.2 | -2.1 |
| CCCCCCN(C(=O)CCCCCN1C(=O)NC(c2ccc3ccccc3c2)C(C(=O)OCc2ccccc2)=C1C)C(C(=O)NCCCC)c1ccc(OCC(=O)OC)c(C(=O)OC)c1 (centres undefined) | 10 | 1 | -1.1 |
| CCCCCCN(C(=O)CCCCCN1C(=O)NC(c2ccc([N+](=O)[O-])cc2)C(C(=O)OCc2ccccc2)=C1C)C(C(=O)NCCCC)c1ccc(OCC(=O)OC)c(C(=O)OC)c1 (centres undefined) | 6.9 | 1 | -1.1 |

| SMILES | GI50 (SK-BR-3) [µM] | Fold change (Saccharomyces cerevisiae [1]) | Fold change (Saccharomyces cerevisiae [2]) |
| --- | --- | --- | --- |
| CC1=C(C(=O)OCc2ccccc2)C(c2ccc(C(C)(C)C)cc2)NC(=O)N1CCCCCC(=O)O (centres undefined) | > 50 | 1 | -3.5 |
| CCCCCCN(C(=O)CCCCCN1C(=O)NC(c2ccc(-c3ccccc3)cc2)C(C(=O)OCc2ccccc2)=C1C)C(C(=O)NCCCC)c1ccccc1 (centres undefined) | > 50 | 3.2 | 1.1 |
| CCCCNC(=O)C(c1ccc(OCC(=O)OC)c(C(=O)OC)c1)N(Cc1ccccn1)C(=O)CCCCCN1C(=O)NC(c2ccc(-c3ccccc3)cc2)C(C(=O)OCc2ccccc2)=C1C (centres undefined) | 7.1 | 1 | -1.1 |
| CCCCCCN(C(=O)CCCCCN1C(=O)NC(c2ccc(-c3ccccc3)cc2)C(C(=O)OCc2ccccc2)=C1C)C(C(=O)NCCCC)c1ccc(O)c(C(=O)OC)c1 (centres undefined) | > 50 | 19.1 | 2.1 |
| CC1=C(C(=O)OCc2ccccc2)C(C2CCCCC2)NC(=O)N1CCCCCC(=O)O (centres undefined) | > 50 | 1 | 1.5 |
| CCCCNC(=O)C(c1ccc(OCC(=O)OC)c(C(=O)OC)c1)N(CCc1c[nH]c2ccccc12)C(=O)CCCCCN1C(=O)NC(c2ccc(-c3ccccc3)cc2)C(C(=O)OCc2ccccc2)=C1C (centres undefined) | > 50 | 10.3 | -1.3 |
| CCCCCCN(C(=O)CCCCCN1C(=O)NC(c2ccc(Cl)cc2)C(C(=O)OCc2ccccc2)=C1C)C(C(=O)NCCCC)c1ccc(OCC(=O)OC)c(C(=O)OC)c1 (centres undefined) | 16 | 1.3 | -5.1 |
| CC1=C(C(=O)OCc2ccccc2)C(c2ccc([N+](=O)[O-])cc2)NC(=O)N1CCCCCC(=O)O (centres undefined) | > 50 | 1.2 | 1.1 |
| CCCCNC(=O)C(c1ccc(OCC(=O)OC)c(C(=O)OC)c1)N(CCc1ccccn1)C(=O)CCCCCN1C(=O)NC(c2ccc(-c3ccccc3)cc2)C(C(=O)OCc2ccccc2)=C1C (centres undefined) | 7.5 | -1.1 | -1.1 |
| CCCCCCN(C(=O)CCCCCN1C(=O)NC(c2ccc(-c3ccccc3)cc2)C(C(=O)OCc2ccccc2)=C1C)C(C(=O)NCCCC)c1ccc(O)cc1 (centres undefined) | > 50 | 11.8 | 9.2 |
| CC1=C(C(=O)OCc2ccccc2)C(C2CC2)NC(=O)N1CCCCCC(=O)O (centres undefined) | > 50 | 1.1 | 1 |
| CC1=C(C(=O)OCc2ccccc2)C(c2cccc([N+](=O)[O-])c2)NC(=O)N1CCCCCC(=O)O (centres undefined) | > 50 | -1.1 | 1.1 |
| CCCCNC(=O)C(c1ccc(-c2ccccc2)cc1)N(CCN1CCOCC1)C(=O)CCCCCN1C(=O)NC(c2ccc([N+](=O)[O-])cc2)C(C(=O)OCc2ccccc2)=C1C (centres undefined) | > 50 | 2.3 | -5 |
| COC(=O)CCCCCN1C(=O)NC(C2CC2)C(C(=O)OCc2ccccc2)=C1C (centres undefined) | > 50 | 1.9 | 1 |
| CC(=O)O[C@H]1C(=O)[C@@]2(C)[C@H]([C@H](OC(=O)c3ccccc3)[C@]3(O)C[C@H](OC(=O)[C@H](O)[C@@H](NC(=O)c4ccccc4)c4ccccc4)C(C)=C1C3(C)C)[C@]1(OC(C)=O)CO[C@@H]1C[C@@H]2O [PACLITAXEL] | 6.1 | – | – |
| CC1=C(C(=O)OCc2ccccc2)C(c2ccc(-c3ccccc3)cc2)NC(=O)N1CCCCCC(=O)O (centres undefined) | > 50 | 1.1 | -3.5 |
| CC1=C(C(=O)OCc2ccccc2)C(c2ccc3ccccc3c2)NC(=O)N1CCCCCC(=O)O (centres undefined) | > 50 | -1.1 | -1.4 |
| CCCCCCN(C(=O)CCCCCN1C(=O)NC(c2cccc([N+](=O)[O-])c2)C(C(=O)OCc2ccccc2)=C1C)C(C(=O)NCCCC)c1ccc(OCC(=O)OC)c(C(=O)OC)c1 (centres undefined) | 6 | 1.1 | -1.5 |
| COC(=O)CCCCCN1C(=O)NC(c2ccccc2)C(C(=O)OCc2ccccc2)=C1C (centres undefined) | > 50 | 2.3 | -1.7 |
| CCCCCCN(C(=O)CCCCCN1C(=O)NC(c2ccccc2-c2ccccc2)C(C(=O)OCc2ccccc2)=C1C)C(C(=O)NCCCC)c1ccc(OCC(=O)OC)c(C(=O)OC)c1 (centres undefined) | 17 | -1.1 | -4 |
| COC(=O)CCCCCN1C(=O)NC(c2ccc(-c3ccccc3)cc2)C(C(=O)OCc2ccccc2)=C1C (centres undefined) | > 50 | 2.6 | -1.2 |

From ChEMBL document CHEMBL1143913, “Pyrimidinone-peptoid hybrid molecules with distinct effects on molecular chaperone function and cell proliferation” (Bioorg Med Chem, 2008)
